Active and inactive are the calls of the source. The rule behind the calls is not given here.
What follows are compounds tested on Plasmodium falciparum (assay: Antiplasmodial activity against chloroquine-resistant Plasmodium falciparum Dd2 infected in erythrocytes assessed as reduction in parasite growth after 72 hrs by SYBR green I staining based fluorescence assay). Conditions: Dd2, Erythrocyte.
Format: functional, organism-based
Summary of the method: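 Asexual P. falciparum cultures at 1% parasitemia and 1% hematocrit, given serial dilutions in DMSO (0.1% maximum), were incubated 72 h at 37 °C in 5% CO2. Plates were frozen, thawed and lysed with Tris/saponin/EDTA/Triton X-100 buffer containing SYBR Green I, then kept 1 h dark at room temperature. Fluorescence was read at 485 excitation/530 emission. EC50 came from non-linear dose-response curves.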

**Q.** For Clc1ccc2nc(/C=C/c3ccncc3)cc(-n3cc(CN4CCOCC4)nn3)c2c1, which EC50 is on record?
**A.** > 10000 nM

**Q.** How did the EC50 turn out when Clc1ccc2nc(/C=C/c3ccncc3)cc(NCCn3cc(CN4CCCC4)nn3)c2c1 was run?
**A.** 2960 nM

**Q.** Which EC50 does the source give for Clc1ccc2nc(/C=C/c3ccncc3)cc(NCCn3cc(CN4CCOCC4)nn3)c2c1 here?
**A.** 1850 nM

**Q.** How did the EC50 turn out when Clc1ccc2nc(/C=C/c3ccncc3)cc(NCCCCn3cc(CN4CCCC4)nn3)c2c1 was run?
**A.** 690 nM

**Q.** With CN1CCN(Cc2cn(-c3cc(/C=C/c4ccncc4)nc4ccc(Cl)cc34)nn2)CC1 as the compound, how does the EC50 read?
**A.** > 10000 nM

**Q.** Which EC50 does the source give for OCCN1CCN(Cc2cn(CCNc3cc(/C=C/c4ccncc4)nc4ccc(Cl)cc34)nn2)CC1 here?
**A.** 4270 nM

**Q.** Which EC50 does the source give for Clc1ccc2nc(/C=C/c3ccncc3)cc(-n3cc(CN4CCCC4)nn3)c2c1 here?
**A.** 1650 nM

**Q.** Which EC50 does the source give for O=C1c2ccccc2C(=O)N1Cc1cn(-c2cc(/C=C/c3ccncc3)nc3ccc(Cl)cc23)nn1 here?
**A.** 8790 nM

**Q.** Which EC50 does the source give for O=C1c2ccccc2C(=O)N1Cc1cn(CCCCNc2cc(/C=C/c3ccncc3)nc3ccc(Cl)cc23)nn1 here?
**A.** 1000 nM

**Q.** Which EC50 does the source give for O=C1S/C(=C\c2ccccc2)C(=O)N1Cc1cn(CCCCNc2cc(/C=C/c3ccncc3)nc3ccc(Cl)cc23)nn1 here?
**A.** 600 nM

**Q.** Clc1ccc2nc(/C=C/c3ccncc3)cc(NCCn3cc(Cn4cccn4)nn3)c2c1 was tested. Which EC50 did it give?
**A.** 1180 nM

The compounds below were run on Plasmodium falciparum (assay: Parasiticidal activity against chloroquine-resistant Plasmodium falciparum Dd2 infected in erythrocytes assessed as reduction in parasitemia at 50 nM incubated for 24 to 48 hrs followed by compound washout and then incubated for 96 hrs by Giemsa staining based microscopic analysis). Conditions: time 24-48 hrs.
Format: functional, organism-based

**Q.** How did the Activity turn out when C[C@H]1[C@@H](O)O[C@@H]2O[C@@]3(C)CC[C@H]4[C@H](C)CC[C@@H]1[C@@]24OO3 was run?
**A.** Active

These compounds were tested on Plasmodium falciparum (assay: Antimalarial activity against Plasmodium falciparum RKL9 gametocytes incubated for 48 hrs by Giemsa staining based assay). Conditions: RKL9, 48 h.
Format: functional, organism-based

**Q.** O=C(Cn1cc(COc2ccc(Br)cc2)nn1)NCCNc1ccnc2cc(Cl)ccc12 was tested. Which IC50 did it give?
**A.** 8500 nM

What follows are compounds tested on Plasmodium falciparum (assay: Antiplasmodial activity against chloroquine-sensitive Plasmodium falciparum 3D7 infected in erythrocytes assessed as reduction in parasite growth after 72 hrs by SYBR green I staining based fluorescence assay). Conditions: 3D7, Erythrocyte.
Format: functional, organism-based
Summary of the method: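 Compound dilutions in DMSO (max 0.1% DMSO) added to P. falciparum culture at 1% parasitemia, 1% hematocrit; 72 h at 37 °C, 5% CO2. Plates frozen, thawed, lysed with buffer containing saponin, Triton X-100, EDTA and SYBR Green I; 1 h dark at room temperature; fluorescence ex 485/em 530. EC50 from non-linear dose-response curves.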

**Q.** How did the EC50 turn out when Clc1ccc2nc(/C=C/c3ccncc3)cc(NCCCCn3cc(CN4CCCC4)nn3)c2c1 was run?
**A.** 520 nM

**Q.** How did the EC50 turn out when O=C1S/C(=C\c2ccccc2)C(=O)N1Cc1cn(CCCCNc2cc(/C=C/c3ccncc3)nc3ccc(Cl)cc23)nn1 was run?
**A.** 330 nM

Each compound was assayed on Hemozoin (assay: Inhibition of beta-hematin formation at 12.5 to 200 uM after 16 hrs by inverted microscopic analysis). Conditions: dose 12.5-200 µM.

**Q.** How did the inhibition turn out when CCN(CC)CCCC(C)Nc1ccnc2cc(Cl)ccc12 (stereo not drawn) was run?
**A.** Active

These compounds were tested on HepG2 (assay: Cytotoxicity against human HepG2 cells assessed as reduction in cell viability after 48 hrs by MTS assay). Conditions: HepG2, 48 h.
Format: cell-based
Summary of the method: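 HepG2 cells seeded at 2250 per well, grown 24 h at 37 °C, 5% CO2. Serial compound dilutions starting at 25 μM added for a further 48 h. MTS reagent added for 3 h at 37 °C; viability read as absorbance at 490 nm.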

**Q.** With Clc1ccc2nc(/C=C/c3ccncc3)cc(NCCCCn3cc(CN4CCCC4)nn3)c2c1 as the compound, how does the EC50 read?
**A.** > 25000 nM

**Q.** For O=C1S/C(=C\c2ccccc2)C(=O)N1Cc1cn(CCCCNc2cc(/C=C/c3ccncc3)nc3ccc(Cl)cc23)nn1, which EC50 is on record?
**A.** > 25000 nM

From ChEMBL document CHEMBL4732055, “Discovery of fast-acting dual-stage antimalarial agents by profiling pyridylvinylquinoline chemical space via copper catalyzed azide-alkyne cycloadditions” (Eur J Med Chem, 2021)
